697 NFkB inh: inhibitors of PMA/ionomycin-induced NF-kB reporter, 697 cells, primary screen, B-cell NF-kB inhibitor project, cell-based, luminescence, uHTS. 697 B-cell NF-kB luciferase reporter, 16 h. inhibition, % at 4 µM. actives 0.33% (n = 330,000). AID 435022, 2010; in the data active means inhibition above about 35%
MPTP block: mitochondrial permeability transition pore inhibitors, primary screen, biochemical, isolated mouse mitochondria, absorbance. actives 1.4% (n = 360,000). inhibition, % at 10 µM. Ca2+ swelling absorbance, 30 min;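 active means inhibition of 50% or more, scaled per plate between neutral and stimulator controls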;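 further: 0% = DMSO wells given calcium and 100% = 1 mM EGTA wells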
NR2E3 ag-1: inhibitors of NR2E3-RetCOR corepressor binding, primary screen, NR2E3 agonist project, biochemical, TR-FRET, GST-NR2E3, biotin-RetCOR; Photoreceptor-specific nuclear receptor (Homo sapiens), Q9Y5X4; 1536-well; inhibition of corepressor binding, % at 4.78 µM; actives 0.12% (n = 320,000); AID 2300, 2010;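 active means percent inhibition above the cutoff of mean plus 3 SD of all tested compounds, set per screening campaign, cut at about 20% in these data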;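 further: 0% = DMSO wells and 100% = biotin wells as full block of FRET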
Target sequence (Q9Y5X4 whole entry, looked up): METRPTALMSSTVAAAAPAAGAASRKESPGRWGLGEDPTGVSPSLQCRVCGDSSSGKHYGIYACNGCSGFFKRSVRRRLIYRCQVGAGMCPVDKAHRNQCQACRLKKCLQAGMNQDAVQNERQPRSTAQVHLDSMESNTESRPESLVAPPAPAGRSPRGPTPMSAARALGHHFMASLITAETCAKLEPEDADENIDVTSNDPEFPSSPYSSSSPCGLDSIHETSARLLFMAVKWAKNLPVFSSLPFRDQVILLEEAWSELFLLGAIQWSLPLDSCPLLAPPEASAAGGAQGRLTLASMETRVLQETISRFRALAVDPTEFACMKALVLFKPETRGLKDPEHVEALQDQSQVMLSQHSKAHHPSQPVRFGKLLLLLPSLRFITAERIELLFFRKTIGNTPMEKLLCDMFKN
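Assay system: NR2E3–RetCOR corepressor complex. Quantity: 1.35 nM GST-NR2E3. Buffer or medium: pH 7.5 Tris-based buffer. Reagent: biotinylated RetCOR corepressor at 7 nM final. Schedule: 5 h at 4 °C. Detection: TR-FRET, emission read at 617 and 671 nm. Replicates: one well per compound, singlicate testing.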
Jurkat NFkB inh: inhibitors of induced NF-kB luciferase reporter, primary screen, TCR NF-kB activation inhibitor project, cell-based, luminescence, uHTS | Jurkat, PMA/ionomycin-induced NF-kB luciferase reporter | inhibition, % at 4 µM | actives 0.53% (n = 330,000); in the data active means inhibition above about 50%
NR2E3 ag-2: NR2E3 agonists in two-hybrid cells, primary screen, cell-based, luminescence, CHO-S, Gal4-NCOR/VP16-NR2E3. AID 602229, 2012. Photoreceptor-specific nuclear receptor (Homo sapiens), Q9Y5X4. inhibition of corepressor binding, % at 3.98 µM. luciferase. actives 0.35% (n = 360,000);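 active means inhibition above the mean of all tested compounds plus 3 SD, cut at about 70% in these data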;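 further: 0% = DMSO with NR2E3 transfected cells and 100% = cells lacking NR2E3 construct; higher means lower luciferase signal from less NR2E3 corepressor binding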
aDG glyco up: activators of alpha-DG glycosylation, primary screen, uHTS, Pro5-aDG cells, AlphaScreen; activation, % at 10 µM; AID 624168, 2012; actives 0.22% (n = 360,000); alpha-DG glycosylation AlphaScreen (IIH6); 0% Pro5, 100% B10-LARGE cell signal;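 active means activation of at least 8% versus controls, or a plate z-score of at least 8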;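 further: Pro5 are CHO cells carrying HIG-tagged alpha-DG that lacks glycosylation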
Jurkat NFkB conf: PMA/ionomycin-induced NF-kB reporter inhibitors, Jurkat retest, confirmation, T-cell NF-kB inhibitor project, cell-based, luminescence, single concentration | shares compounds with Jurkat NFkB inh | Jurkat NF-kB luciferase, 16 h | inhibition, % at 4 µM | actives 27% (n = 2,700);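 active means inhibition reaching about 45% at 4 µM in either replicate, limit read from the data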;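 further: plate controls were PMA/ionomycin stimulated DMSO wells for no effect and unstimulated DMSO wells for full effect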
An asterisk follows results filed as active; . = no result given. Rows were chosen to be rich in hits. Some 2.4% of all compounds tested hit in one or more screens of this group.

SMILES | 697 NFkB inh | MPTP block | NR2E3 ag-1 | Jurkat NFkB inh | NR2E3 ag-2 | aDG glyco up | Jurkat NFkB conf
Cc1cccc(N(CC(=O)NC(C)(C)C)C(=O)CCC(=O)Nc2ccccn2)c1 | 9 | -1 | 0 | 6 | -10 | 0 | .
CNc1sc(C(=O)c2ccc(F)cc2)c(N)c1-c1nc2ccccc2s1 | -52 | 12 | -4 | -16 | -70 | 0 | .
c1ccc2c(c1)NC(c1ccncc1)n1c-2nc2ccccc21 (stereo not given) | -6 | 0 | 0 | -28 | 2 | 1 | .
CC(=O)NCc1ccc(-c2nc3ccccc3s2)cc1 | -174 | 1 | 2 | -148 | -102 | 0 | .
CCOC(=O)N1CCC(NC(=O)c2ccc3c(c2)N(C)C(=O)/C(=C/c2cccc(OC)c2)S3)CC1 | -11 | -2 | 0 | 53* | -23 | 1 | 7
CCOC(=O)CSC1=C(C#N)C(c2ccc(C)s2)CC(=O)N1 (stereo not given) | 5 | 1 | 3 | 57* | -16 | 0 | 49*
O=C(Cc1ccc(-c2ccccc2)cc1)NCc1ccccc1 | -25 | 2 | -2 | 62* | -17 | 0 | 47
Cc1cccc(OCC(=O)Nc2cc(C)ccc2O)c1 | 29 | 1 | -2 | 72* | -5 | 0 | 55*
N#CCC(CNc1ncc(C(F)(F)F)cc1Cl)OC(=O)c1c(F)cccc1F (stereo not given) | -3 | 0 | -4 | 75* | -1 | 0 | 21
Cc1ccccc1OCCOC(=O)c1cc(S(=O)(=O)N2CCOCC2)ccc1C | . | 0 | . | . | 10 | 0 | .
Cc1sc2ncnc(NCc3ccco3)c2c1C | -9 | 3 | -2 | 11 | 34 | 4 | .
Fc1cccc(Cc2noc(CN3CCCN(C4Cc5ccccc5C4)CC3)n2)c1 | 15 | 0 | 2 | 3 | -7 | 0 | .
O=C(NC1=NCCS1)c1ccccc1OCc1ccccc1Cl | 2 | -1 | -3 | -2 | 3 | 0 | .
COc1cc(C)c(NC(=O)c2cccc(S(=O)(=O)N3CCCC3)c2)cc1OC | 19 | -2 | . | -1 | 15 | 0 | .
CCCCCCCCCCCCCCCC[n+]1ccc(C(N)=O)cc1 | -58 | -2 | -1 | 56* | -3 | 2 | 40
CCOC(=O)NC(=O)/C(C=Nc1ccc(Cl)cc1)=C(\C)O | -5 | 0 | -1 | -13 | 8 | 0 | .
COc1ccccc1N(Cc1ccccc1)S(=O)(=O)c1cccc(C(=O)O)c1 | -11 | -4 | 0 | 7 | 4 | 0 | .
COc1ccc(C(=O)c2ccc(OC)c(N)c2)cc1N | -56 | -1 | 1 | 53* | -111 | 0 | 33
CC(C)Oc1ccc(C(=O)Nc2c3c(nn2C(C)(C)C)CS(=O)(=O)C3)cc1 | 1 | -1 | -1 | 2 | 10 | 0 | .
COc1cc(/C=C2\CC/C(=C\c3cc(OC)c(OC)c(OC)c3)C2=O)cc(OC)c1OC | 26 | 4 | 0 | 18 | -4 | 0 | .
Cc1ccc(NC(=O)Cn2c(O)c(N=NC(N)=O)c3ccccc32)cc1 | -1 | 1 | -2 | 14 | 6 | 0 | .
CCOc1cccc(/C=N/Nc2ccc(S(=O)(=O)N(CC)CC)cn2)c1O | -34 | 2 | 4 | 60* | -44 | 2 | 46
COc1ccccc1C(=O)N=c1sc2c(C)ccc(OC)c2n1C | -42 | 2 | 3 | -33 | -71 | 0 | .
N#CC(c1ccc(N)cc1)C(CC(=O)c1ccccc1)c1ccccc1 (stereo not given) | . | 0 | . | . | -30 | 0 | .

Source: PubChem
